Experiment [1] deals with Serine/threonine-protein kinase pim-3 (Homo sapiens) (UniProt Q86V86). The experiment can be described thus: Inhibition of PIM3 assessed as remaining enzyme activity at 3 uM relative to DMSO. Summed up:
(§1)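 Radiometric kinase assay run robotically at room temperature for 30 min. Contained 10 mM magnesium acetate and [γ-33P]ATP (800 cpm/pmol) at 5, 20 or 50 μM, chosen per kinase to be at or below its ATP Km. Reactions were started with MgATP, stopped with orthophosphoric acid and spotted onto P81 filters. Result is mean % activity of duplicates at one inhibitor concentration versus DMSO control.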

Experiment [2] has as its target Inhibitor of nuclear factor kappa-B kinase subunit beta (Homo sapiens) (UniProt O14920). The experiment is described as follows: Inhibition of IKK-beta assessed as remaining enzyme activity at 3 uM relative to DMSO. The method, boiled down:
(§2)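 Dundee kinase panel, radiometric: [γ-33P]ATP (800 cpm/pmol) at 5, 20 or 50 μM, at or below each kinase's ATP Km; 10 mM magnesium acetate; robotic, room temperature, 30 min. Reactions started with MgATP, stopped with orthophosphoric acid, spotted onto P81 filters. Inhibitor tested at a single concentration; mean % activity of duplicates relative to DMSO control.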

In experiment [3] the target is Mitogen-activated protein kinase 9 (Homo sapiens) (UniProt P45984). The experiment is described as follows: Inhibition of JNK2 assessed as remaining enzyme activity at 3 uM relative to DMSO. The method, boiled down:
as §2

Experiment [4] deals with Serine/threonine-protein kinase TBK1 (Homo sapiens) (UniProt Q9UHD2). The experiment is described as follows: Inhibition of TBK1 assessed as remaining enzyme activity at 3 uM relative to DMSO.
Experiment [5] concerns the target NUAK family SNF1-like kinase 1 (Homo sapiens) (UniProt O60285). The experiment is described as follows: Inhibition of NUAK1 assessed as remaining enzyme activity at 3 uM relative to DMSO. The method, boiled down: as §1
Experiment [6] has as its target Mitogen-activated protein kinase kinase kinase kinase 2 (Homo sapiens) (UniProt Q12851). The experiment can be described thus: Inhibition of GCK assessed as remaining enzyme activity at 3 uM relative to DMSO. Summed up: as §2
In experiment [7] the target is Dual specificity tyrosine-phosphorylation-regulated kinase 3 (Homo sapiens) (UniProt O43781). The experiment is described as follows: Inhibition of DYRK3 assessed as remaining enzyme activity at 3 uM relative to DMSO. The method, boiled down: as §2
The target of experiment [8] is Fibroblast growth factor receptor 1 (Homo sapiens) (UniProt P11362). The experiment can be described thus: Inhibition of FGF-R1 assessed as remaining enzyme activity at 3 uM relative to DMSO. The method, boiled down: as §2
In the next experiment the target is Ephrin type-A receptor 3 (Homo sapiens, UniProt P29320). The experiment is described as follows: Inhibition of EphA3 by [gamma33-P]ATP based assay. The method, boiled down:
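Radiometric [γ-33P]ATP kinase assay against Eph kinases, following a protocol similar to the Mg-acetate/MgATP filter-binding method.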

Experiment [9] deals with Mitogen-activated protein kinase 14 (Homo sapiens) (UniProt Q16539). The experiment can be described thus: Inhibition of p38alpha assessed as remaining enzyme activity at 1 uM relative to DMSO.
The target in experiment [10] is Serine/threonine-protein kinase Nek2 (Homo sapiens) (UniProt P51955). The experiment is described as follows: Inhibition of NEK2alpha assessed as remaining enzyme activity at 1 uM relative to DMSO. The method, boiled down:
as §1

In experiment [11] the target is Fibroblast growth factor receptor 4 (Homo sapiens) (UniProt P22455). The experiment is described as follows: Binding affinity to FGFR4 assessed as percentage of kinase remaining bound to the bead at 1 uM by T7 phage display based binding assay. The method, boiled down:
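Competition binding assay run by a contract lab. Each kinase was expressed as a fusion to T7 phage, full-length for small kinases and catalytic domain for large ones. Phage were mixed with an immobilized known kinase inhibitor on streptavidin magnetic beads and with test compound at a single 1 μM. Kinase/phage still bound to the beads was quantified by qPCR and expressed as % of DMSO control.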

The target in experiment [12] is Fibroblast growth factor receptor 1 (Homo sapiens) (UniProt P11362). The experiment can be described thus: Inhibition of FGF-R1 assessed as remaining enzyme activity at 1 uM relative to DMSO. The method, boiled down:
as §2

Experiment [13] has as its target Serine/threonine-protein kinase D1 (Homo sapiens) (UniProt Q15139). The experiment can be described thus: Inhibition of PKD1 assessed as remaining enzyme activity at 1 uM relative to DMSO.

Structures are written as SMILES.

Sequence of Fibroblast growth factor receptor 1 (Homo sapiens) (P11362 22-822 limits assumed): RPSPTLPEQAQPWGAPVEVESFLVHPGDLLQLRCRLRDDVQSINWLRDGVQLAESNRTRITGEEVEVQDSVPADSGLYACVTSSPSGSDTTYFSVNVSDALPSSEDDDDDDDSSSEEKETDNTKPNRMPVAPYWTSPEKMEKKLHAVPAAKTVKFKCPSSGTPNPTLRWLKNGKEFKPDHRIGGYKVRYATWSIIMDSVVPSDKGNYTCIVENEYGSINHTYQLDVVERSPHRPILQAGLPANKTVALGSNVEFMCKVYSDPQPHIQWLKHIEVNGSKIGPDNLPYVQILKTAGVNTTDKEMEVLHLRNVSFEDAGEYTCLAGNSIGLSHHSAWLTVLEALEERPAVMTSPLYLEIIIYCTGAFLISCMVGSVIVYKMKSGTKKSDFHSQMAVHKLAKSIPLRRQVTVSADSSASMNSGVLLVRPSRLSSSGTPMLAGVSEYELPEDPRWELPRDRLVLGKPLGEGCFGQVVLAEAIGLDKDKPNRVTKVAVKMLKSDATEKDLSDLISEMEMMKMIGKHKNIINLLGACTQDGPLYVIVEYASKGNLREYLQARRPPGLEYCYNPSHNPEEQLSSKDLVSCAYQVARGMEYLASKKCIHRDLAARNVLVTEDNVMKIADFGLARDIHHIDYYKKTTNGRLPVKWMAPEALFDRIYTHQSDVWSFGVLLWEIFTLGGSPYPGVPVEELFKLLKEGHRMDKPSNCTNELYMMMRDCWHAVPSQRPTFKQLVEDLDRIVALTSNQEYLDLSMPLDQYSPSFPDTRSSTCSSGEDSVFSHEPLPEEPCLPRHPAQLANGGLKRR
Sequence of Inhibitor of nuclear factor kappa-B kinase subunit beta (Homo sapiens) (O14920 whole entry): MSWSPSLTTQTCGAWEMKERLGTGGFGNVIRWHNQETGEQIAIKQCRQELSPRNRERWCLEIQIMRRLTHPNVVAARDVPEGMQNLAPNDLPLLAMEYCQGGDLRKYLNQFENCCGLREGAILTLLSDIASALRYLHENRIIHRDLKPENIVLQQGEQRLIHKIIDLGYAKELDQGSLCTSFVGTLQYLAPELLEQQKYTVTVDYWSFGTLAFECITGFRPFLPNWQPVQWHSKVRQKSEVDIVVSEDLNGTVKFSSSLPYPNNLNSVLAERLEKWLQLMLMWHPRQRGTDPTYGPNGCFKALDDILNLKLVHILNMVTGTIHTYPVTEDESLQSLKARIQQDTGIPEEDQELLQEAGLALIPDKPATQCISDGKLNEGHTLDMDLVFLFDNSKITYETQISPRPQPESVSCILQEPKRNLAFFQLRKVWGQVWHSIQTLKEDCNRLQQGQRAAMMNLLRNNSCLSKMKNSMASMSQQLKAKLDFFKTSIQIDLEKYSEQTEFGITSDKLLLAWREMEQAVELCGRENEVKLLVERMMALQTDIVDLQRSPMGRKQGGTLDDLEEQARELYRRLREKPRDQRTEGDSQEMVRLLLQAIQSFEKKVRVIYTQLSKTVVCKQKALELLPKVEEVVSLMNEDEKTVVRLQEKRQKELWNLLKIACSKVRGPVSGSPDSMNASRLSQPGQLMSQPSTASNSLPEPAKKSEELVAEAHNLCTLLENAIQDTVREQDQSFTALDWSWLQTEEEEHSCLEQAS
Sequence of Serine/threonine-protein kinase TBK1 (Homo sapiens) (Q9UHD2 whole entry): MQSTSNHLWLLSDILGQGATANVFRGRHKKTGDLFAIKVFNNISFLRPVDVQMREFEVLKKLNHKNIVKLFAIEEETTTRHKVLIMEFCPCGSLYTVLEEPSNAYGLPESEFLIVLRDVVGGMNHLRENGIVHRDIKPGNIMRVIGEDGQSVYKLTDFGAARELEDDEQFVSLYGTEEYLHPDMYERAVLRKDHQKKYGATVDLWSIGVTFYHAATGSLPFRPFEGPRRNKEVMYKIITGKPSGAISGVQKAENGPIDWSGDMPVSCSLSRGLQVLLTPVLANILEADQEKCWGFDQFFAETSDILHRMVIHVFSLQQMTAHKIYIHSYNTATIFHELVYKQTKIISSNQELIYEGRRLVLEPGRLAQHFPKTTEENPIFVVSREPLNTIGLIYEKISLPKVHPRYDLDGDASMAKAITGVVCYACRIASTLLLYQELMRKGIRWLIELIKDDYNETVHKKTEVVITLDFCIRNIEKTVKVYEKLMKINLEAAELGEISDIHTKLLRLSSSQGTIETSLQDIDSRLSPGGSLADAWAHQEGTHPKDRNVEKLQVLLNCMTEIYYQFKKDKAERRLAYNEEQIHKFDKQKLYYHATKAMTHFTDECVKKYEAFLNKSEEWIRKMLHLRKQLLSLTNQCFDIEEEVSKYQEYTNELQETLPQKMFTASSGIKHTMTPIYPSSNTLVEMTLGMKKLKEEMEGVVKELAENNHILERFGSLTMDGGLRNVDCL
Sequence of NUAK family SNF1-like kinase 1 (Homo sapiens) (O60285 whole entry): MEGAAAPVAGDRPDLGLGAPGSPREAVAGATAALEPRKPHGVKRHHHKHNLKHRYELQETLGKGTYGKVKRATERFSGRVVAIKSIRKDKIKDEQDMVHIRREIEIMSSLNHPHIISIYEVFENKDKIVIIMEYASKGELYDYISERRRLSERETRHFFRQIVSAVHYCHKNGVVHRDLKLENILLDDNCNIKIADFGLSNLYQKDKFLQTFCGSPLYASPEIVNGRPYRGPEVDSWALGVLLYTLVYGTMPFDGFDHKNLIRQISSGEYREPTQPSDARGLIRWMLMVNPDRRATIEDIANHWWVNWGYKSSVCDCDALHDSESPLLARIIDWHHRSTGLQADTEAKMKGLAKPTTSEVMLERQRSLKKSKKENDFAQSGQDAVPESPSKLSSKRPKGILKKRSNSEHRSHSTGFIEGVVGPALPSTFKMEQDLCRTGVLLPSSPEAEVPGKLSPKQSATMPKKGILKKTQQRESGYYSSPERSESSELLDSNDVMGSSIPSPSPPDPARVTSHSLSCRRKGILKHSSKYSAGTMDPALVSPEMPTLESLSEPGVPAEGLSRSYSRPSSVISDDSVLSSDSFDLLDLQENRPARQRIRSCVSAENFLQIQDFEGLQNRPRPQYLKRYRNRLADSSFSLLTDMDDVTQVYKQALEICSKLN
Sequence of Serine/threonine-protein kinase D1 (Homo sapiens) (Q15139 whole entry): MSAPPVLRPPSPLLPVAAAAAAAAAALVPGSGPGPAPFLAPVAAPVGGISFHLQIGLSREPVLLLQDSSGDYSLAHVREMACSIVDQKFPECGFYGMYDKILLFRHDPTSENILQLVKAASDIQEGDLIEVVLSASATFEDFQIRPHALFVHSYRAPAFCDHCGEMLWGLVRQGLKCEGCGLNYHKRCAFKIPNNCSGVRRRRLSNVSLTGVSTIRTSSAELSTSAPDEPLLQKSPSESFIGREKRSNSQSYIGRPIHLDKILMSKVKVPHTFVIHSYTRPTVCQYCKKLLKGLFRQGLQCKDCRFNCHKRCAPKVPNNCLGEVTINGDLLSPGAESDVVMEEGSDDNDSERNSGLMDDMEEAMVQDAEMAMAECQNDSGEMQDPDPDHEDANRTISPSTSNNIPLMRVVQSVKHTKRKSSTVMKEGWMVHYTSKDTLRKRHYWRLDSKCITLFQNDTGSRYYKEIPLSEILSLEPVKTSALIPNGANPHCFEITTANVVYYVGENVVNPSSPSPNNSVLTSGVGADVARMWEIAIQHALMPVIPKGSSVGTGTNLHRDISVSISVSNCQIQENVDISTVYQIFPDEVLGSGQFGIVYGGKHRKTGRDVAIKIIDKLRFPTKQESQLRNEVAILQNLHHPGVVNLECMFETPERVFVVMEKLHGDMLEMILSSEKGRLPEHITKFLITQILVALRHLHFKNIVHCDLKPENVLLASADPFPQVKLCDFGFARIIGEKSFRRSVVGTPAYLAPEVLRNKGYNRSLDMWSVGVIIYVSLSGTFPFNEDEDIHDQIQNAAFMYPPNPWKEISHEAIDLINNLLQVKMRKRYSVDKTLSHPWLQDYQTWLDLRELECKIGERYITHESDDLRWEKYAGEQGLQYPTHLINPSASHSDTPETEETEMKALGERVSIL
Sequence of Mitogen-activated protein kinase 14 (Homo sapiens) (Q16539 whole entry): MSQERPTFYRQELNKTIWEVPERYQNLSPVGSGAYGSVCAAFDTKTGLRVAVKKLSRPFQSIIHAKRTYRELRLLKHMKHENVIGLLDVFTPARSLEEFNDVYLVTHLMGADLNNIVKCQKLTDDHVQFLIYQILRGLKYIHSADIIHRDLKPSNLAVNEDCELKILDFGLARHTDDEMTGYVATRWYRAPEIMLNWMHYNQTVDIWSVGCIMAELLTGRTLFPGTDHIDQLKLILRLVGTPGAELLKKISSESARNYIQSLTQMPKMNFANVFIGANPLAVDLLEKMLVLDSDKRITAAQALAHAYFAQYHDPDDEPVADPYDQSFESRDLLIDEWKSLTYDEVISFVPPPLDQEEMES
Sequence of Mitogen-activated protein kinase 9 (Homo sapiens) (P45984 whole entry, looked up): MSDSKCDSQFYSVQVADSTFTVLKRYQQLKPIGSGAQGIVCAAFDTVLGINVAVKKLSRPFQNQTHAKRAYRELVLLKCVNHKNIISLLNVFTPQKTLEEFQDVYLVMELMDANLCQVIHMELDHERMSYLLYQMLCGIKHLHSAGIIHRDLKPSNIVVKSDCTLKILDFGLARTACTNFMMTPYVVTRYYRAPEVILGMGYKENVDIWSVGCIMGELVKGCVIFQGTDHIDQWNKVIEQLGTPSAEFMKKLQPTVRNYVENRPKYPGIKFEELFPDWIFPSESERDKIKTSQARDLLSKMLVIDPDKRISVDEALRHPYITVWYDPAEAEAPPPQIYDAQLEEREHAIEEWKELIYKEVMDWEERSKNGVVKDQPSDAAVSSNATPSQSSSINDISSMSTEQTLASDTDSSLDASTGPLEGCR

In the case of `COc1ccccc1-n1c(-c2ccccc2C)cn2c3c(=O)[nH]c(=O)n(C)c3nc12`, the Activity is 111% in [1]; 92% in experiment [2]; 93% in experiment [3]; 79% in experiment [4]; 140% in experiment [5]; 109% in [6]. In addition, the Activity in experiment [7] was found to be 103%; in experiment [8] it was 90%.
Regarding `COc1ccccc1-n1c(-c2cc(O)ccc2C)cn2c3c(=O)[nH]c(=O)n(C)c3nc12`, inhibition at Ephrin type-A receptor 3 was half-maximal at 40 nM (IC50). Further, the Activity in experiment [9] was determined as 97%; in [10], 123%; in experiment [11], 100%; in experiment [12], 62%; in experiment [13], 92%.

Source of the values: ChEMBL document CHEMBL1154183, “Structure-based optimization of potent and selective inhibitors of the tyrosine kinase erythropoietin producing human hepatocellular carcinoma receptor B4 (EphB4)” (J Med Chem, 2009).
